Source: ChEMBL document CHEMBL1123335, “Synthesis and class III antiarrhythmic activity of (phenylbut-2-enyl)ammonium salts. Effect of conformation on activity” (J Med Chem, 1986)
“And” between values parts separate entries of the source, which are not always exact repeats. Equal values may be shown once.

Tests used:
[1] = species on record: Canis familiaris; test: Compound was evaluated for intracellular electrophysiology in canine potential (Vmax) at a dose of 100 uM; format: functional; settings: Canis lupus familiaris
Outline: (§1)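 Canine Purkinje fibers at 37 ± 0.5 °C, gassed 95:5 O2/CO2 (pH 7.35–7.40), stimulated at 1.0 Hz. Maximum upstroke velocity (Vmax) recorded by glass microelectrode after up to 1 h stabilization. Compounds tested at 10^-8–10^-4 M with 30 min exposure per concentration. Reported as maximum observed effect on Vmax and the concentration at which it occurred.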

[2] = species on record: Canis familiaris; test: Compound was evaluated for intracellular electrophysiology in canine Purkinje fiber measured as concentration that caused 20% prolongation of action potential duration (APD95) at a dose range of 0.01-10 uM; NR=Not reached; format: functional; settings: Canis lupus familiaris
Outline: (§2)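 Canine Purkinje fibers superfused at 37 ± 0.5 °C, pH 7.35–7.40 (95:5 O2/CO2), paced at 1.0 Hz (2-ms pulses, 2× diastolic threshold). Fibers stabilized up to 1 h. Intracellular microelectrode (3 M KCl) recording of APD95, 30 min exposure per concentration across 10^-8–10^-4 M. Value is concentration giving 20% APD95 prolongation, or maximum prolongation with its concentration.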

[3] = species on record: Canis familiaris; test: Intracellular electrophysiology in canine Purkinje fiber measured as maximum prolongation of APD95 observed at a dose of 10 uM; format: functional, Canis lupus familiaris; outline: as §2
[4] = species on record: Canis familiaris; test: Intracellular electrophysiology in canine Purkinje fiber measured as concentration that caused 20% prolongation of action potential duration (APD95); format: functional, Canis lupus familiaris; outline: as §2
[5] = species on record: Canis familiaris; test: Intracellular electrophysiology in canine potential (Vmax) at a dose range.; format: functional; settings: Canis lupus familiaris; outline: as §1
[6] = test system: Canis familiaris; test: In vivo antiarrhythmic efficacy in anesthetized dogs
[7] = test system: Canis familiaris; test: In vivo antiarrhythmic efficacy in anesthetized dogs; 2/2
[8] = test system: Canis familiaris; test: Compound was evaluated for intraduodenal bioavailability in anesthetized dogs measured as mean blood pressure at a dose of 10/30 range; 2/16; format: ADME, organism-based, Canis lupus familiaris, Artery; settings: dog, in vivo
Outline: (§3)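 Pentobarbital-anesthetized (30 mg/kg i.v.) dogs, 8–20 kg, either sex. Compound given intraduodenally as a 0.5% tragacanth suspension, usually as two doses, the second cumulative. HR, BP, FRP and conduction were measured at 15, 30 and 45 min postdose. Mean BP reported as % change from control, low dose/high dose, for each animal.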

[9] = species on record: Canis familiaris; test: Compound was evaluated for intracellular electrophysiology in canine potential (Vmax) at a dose range of 100 uM; format: functional; settings: Canis lupus familiaris; outline: as §1
[10] = species on record: Canis familiaris; test: Compound was evaluated for intracellular electrophysiology in canine Purkinje fiber measured as maximum prolongation of APD95 observed at a dose range of 100 uM; format: functional, Canis lupus familiaris; outline: as §2
[11] = species on record: Canis familiaris; test: Compound was evaluated for intracellular electrophysiology in canine Purkinje fiber measured as concentration that caused 20% prolongation of action potential duration (APD95) at a dose range of 0.1-10 uM; format: functional, Canis lupus familiaris; outline: as §2
[12] = species on record: Canis familiaris; test: Compound was evaluated for intracellular electrophysiology in canine Purkinje fiber measured as concentration that caused 20% prolongation of action potential duration (APD95) at a dose range of 0.01-100 uM; format: functional, Canis lupus familiaris; outline: as §2
[13] = species on record: Canis familiaris; test: Compound was evaluated for intracellular electrophysiology in canine Purkinje fiber measured as concentration that caused 20% prolongation of action potential duration (APD95) at a dose range of 0.1-100 uM; format: functional, Canis lupus familiaris; outline: as §2
[14] = test system: Canis familiaris; test: Compound was evaluated for intraduodenal bioavailability in anesthetized dogs measured as mean blood pressure at a dose of 10/30 range; 19/3; format: ADME, organism-based, Canis lupus familiaris, Artery; settings: dog, in vivo; outline: as §3
[15] = test system: Canis familiaris; test: Compound was evaluated for intraduodenal bioavailability in anesthetized dogs measured as mean blood pressure at a dose of 3 range; format: ADME, organism-based, Canis lupus familiaris, Artery; settings: dog, in vivo, other; outline: as §3
[16] = species on record: Canis familiaris; test: Compound was evaluated for intracellular electrophysiology in canine Purkinje fiber measured as maximum prolongation of APD95 observed at 10 uM; format: functional, Canis lupus familiaris; outline: as §2
[17] = species on record: Canis familiaris; test: Compound was evaluated for intracellular electrophysiology in canine Purkinje fiber measured as maximum prolongation of APD95 observed at 1 uM; format: functional, Canis lupus familiaris; outline: as §2
[18] = species on record: Canis familiaris; test: Compound was evaluated for intracellular electrophysiology in canine potential (Vmax) at 100 uM; format: functional; settings: Canis lupus familiaris; outline: as §1
[19] = species on record: Canis familiaris; test: Concentration at which maximum observed effect on the action potential (Vmax) at a dose range of 0.1-100 uM occurred; 2/2; format: functional, Canis lupus familiaris
[20] = species on record: Canis familiaris; test: Compound was evaluated for intracellular electrophysiology in canine potential (Vmax) at 10 uM; format: functional; settings: Canis lupus familiaris; outline: as §1
[21] = test system: Canis familiaris; test: Compound was evaluated for intraduodenal bioavailability in anesthetized dogs measured as mean blood pressure at a dose of 10/30 range; 10/31; format: ADME, organism-based, Canis lupus familiaris, Artery; settings: dog, in vivo; outline: as §3
[22] = test system: Canis familiaris; test: Compound was evaluated for intraduodenal bioavailability in anesthetized dogs measured as mean blood pressure at a dose of 10/60 range; 13/23; format: ADME, organism-based, Canis lupus familiaris, Artery; settings: dog, in vivo; outline: as §3
[23] = test system: Canis familiaris; test: Compound was evaluated for intraduodenal bioavailability in anesthetized dogs measured as mean blood pressure at a dose of 10/30 range; 6/2; format: ADME, organism-based, Canis lupus familiaris, Artery; settings: dog, in vivo; outline: as §3
[24] = species on record: Canis familiaris; test: Compound was evaluated for intracellular electrophysiology in canine Purkinje fiber measured as concentration that caused 20% prolongation of action potential duration (APD95) at a dose range of 0.01-1 uM; format: functional, Canis lupus familiaris; outline: as §2
[25] = test system: Canis familiaris; test: Compound was evaluated for intraduodenal bioavailability in anesthetized dogs measured as mean blood pressure at a dose of 10/30 range; 8/8; format: ADME, organism-based, Canis lupus familiaris, Artery; settings: dog, in vivo; outline: as §3
[26] = species on record: Canis familiaris; test: Compound was evaluated for intracellular electrophysiology in canine Purkinje fiber measured as maximum prolongation of APD95 observed at a dose of 1 uM; format: functional, Canis lupus familiaris; outline: as §2
[27] = species on record: Canis familiaris; test: Compound was evaluated for intracellular electrophysiology in canine uM; format: functional; settings: Canis lupus familiaris; outline: as §1
[28] = species on record: Canis familiaris; test: Compound was evaluated for intracellular electrophysiology in canine potential (Vmax) at a dose of 1 uM; format: functional, Canis lupus familiaris; settings: at 1 µM
[29] = species on record: Canis familiaris; test: Compound was evaluated for intracellular electrophysiology in canine potential (Vmax) at a dose range of 0.01-10 uM; format: functional; settings: Canis lupus familiaris; at 0.01 to 10 µM
Outline: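 Isolated cardiac fibres superfused with bicarbonate/glucose salt solution gassed 95:5 O2/CO2 (pH 7.35–7.40), 37 ± 0.5 °C. Bipolar stimulation at 1.0 Hz with 2-ms square pulses at twice diastolic threshold. Intracellular recording with 3 M KCl glass microelectrodes after up to 1 h stabilization. Each concentration (10^-8–10^-4 M) applied for 30 min. Value is the maximum Vmax effect and the concentration at which it occurred, per study.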

[30] = test system: Canis familiaris; test: In vivo antiarrhythmic efficacy in anesthetized dogs; 2/3
[31] = species on record: Canis familiaris; test: Compound was evaluated for intracellular electrophysiology in canine potential (Vmax) at a dose of 10 uM; format: functional, Canis lupus familiaris; outline: as §1
[32] = test system: Canis familiaris; test: In vivo antiarrhythmic efficacy in anesthetized dogs; Inactive at 3 mg/kg
[33] = test system: Canis familiaris; test: Compound was evaluated for intraduodenal bioavailability in anesthetized dogs measured as mean blood pressure at a dose of 10/30 range; 8/49; format: ADME, organism-based, Canis lupus familiaris, Artery; settings: dog, in vivo; outline: as §3

With `CCN(CC)CC#CCc1ccc(Cl)cc1.Cl` the Vmax [1] was -34%, the C20 [2] was “Not reached” and the APD95 [3] was -6%.
For `CCCCCCC[N+](CC)(CC)C/C=C\Cc1ccc(Br)cc1.O=P([O-])(O)O`, the C20 [4] was 5.7 µM, the Vmax [5] was “Minimal” and the Effective dose [6] was 1 mg/kg and 3 mg/kg. For the same compound, the Efficacy [7] was 2.
In the case of `CCCCCCC[N+](CC)(CC)C/C=C\Cc1ccc(Cl)cc1.Cc1ccc(S(=O)(=O)[O-])cc1`, the APD95 [3] was 42% and 47% and 23%.
`CCN(CC)C/C(C)=C(/C)Cc1ccc([N-]S(C)(=O)=O)cc1.[Na+]` was tested, and the C20 [4] was 2.2 µM, the Bioavailabiility [8] was 2% and the Vmax [9] was -13%. It also gave an APD95 [10] of 78%.
In the case of `CCN(CC)C/C(C)=C(/C)Cc1ccc([N+](=O)[O-])cc1.Cl`, the C20 [11] was 0.4 µM, the C20 [12] was 0.05 µM and the Effective dose [6] was 0.1 mg/kg and 0.3 mg/kg. The C20 [13] was less than 0.1 µM, the Bioavailabiility [14] was 19% and the Bioavailabiility [15] was 9%. For the same compound, the APD95 [16] was 66% and 55%, the “Max APD95” value [17] was 27% and the Vmax [18] was -28% and -52%. For the same compound, the Efficacy [19] was 2.
`CCN(CC)C/C=C\Cc1ccc([N+](=O)[O-])cc1.Cl` was tested, and the C20 [4] was 0.9 µM, the Vmax [20] was -13% and the APD95 [16] was 25%. It also gave a Bioavailabiility [21] of 10%.
In the case of `CCCCCCC[N+](CC)(CC)C/C=C\Cc1ccc(Cl)cc1.O=P([O-])(O)O`, the Effective dose [6] was 0.3 mg/kg, the Efficacy [7] was 2 and the APD95 [3] was 28% and 29% and 23%.
In the case of `CCCCCCC[N+](CC)(CC)C/C=C\Cc1cccc(Cl)c1Cl.Cc1ccc(S(=O)(=O)[O-])cc1`, the C20 [4] was 2 µM, the Bioavailabiility [22] was 13% and the Vmax [5] was “Minimal”. It also gave an APD95 [3] of 35%.
For `CCCCCCC[N+](CC)(CC)C/C=C\Cc1ccccc1Cl.[Cl-]`, the Bioavailabiility [23] was 6%, the Vmax [5] was “Minimal” and the Efficacy [7] was 2. The C20 [24] was less than 0.1 µM, the C20 [2] was “Not reached” and the APD95 [3] was 16%. The Bioavailabiility [25] was 8% and the APD95 [26] was 72%.
`CC[N+](CC)(CC)CC#CCc1ccc(Cl)cc1.[I-]` showed a C20 [4] of 0.3 µM, an APD95 [3] of 53% and a Vmax [27] of -6%.
`CCCCCCC[N+](CC)(CC)CCCCc1ccc(Cl)cc1.O=P([O-])(O)O` [CLOFILIUM PHOSPHATE] was tested, and the C20 [4] was 2 µM, the APD95 [28] was 25% and 29% and the Vmax [29] was -21%. For the same compound, the Effective dose [6] was 0.1 mg/kg, the Efficacy [30] was 2 and the APD95 [31] was 78% and 27%. For the same compound, the Effective dose [32] was 0.5 mg/kg and the APD95 [3] was 29% and 46%.
For `C[N+](C)(C)C/C=C\Cc1ccc(Cl)cc1.[Cl-]`, the C20 [4] was 0.3 µM, the Vmax [5] was “Minimal” and the Bioavailabiility [33] was 8%. For the same compound, the APD95 [3] was 43%.
With `CCCCCCC[N+](CC)(CC)C/C=C/Cc1ccc(Cl)cc1.Cc1ccc(S(=O)(=O)[O-])cc1` the C20 [4] was <1 µM and 1.9 µM and 1.4 µM.
